Hits are enriched below; roughly 5.7% of the tested compounds scored in any of these assays.
Mdm2 MdmX PPI: human Mdm2/MdmX binding inhibition; SaOS-2 split-luciferase Mdm2/MdmX complementation, luminescence; inhibition, % at 8 µM; hit rate 3% among 330,000;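 active means inhibition of at least 50% at 8 µM in the primary screen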
CSC inhib: cancer stem cell inhibition | cancer stem cell-like cells viability, luminescence | inhibition, % at 7.5 µM | hit rate 1.1% among 300,000 | AID 2717; in the data active means inhibition above about 75%; tested in HMLE shEcad cells
Calb FLC: C. albicans growth modulation with fluconazole. C. albicans CaCi-2 (fluconazole-resistant clinical isolate) + fluconazole, Alamar Blue growth, 48 h. growth inhibition, % (test concentration not listed). hit rate 0.57% among 300,000;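 active means growth inhibition above about 58% in most replicates, limit read from the data, passing the limit was not always enough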;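 further: all wells also contain fluconazole at 8 µg/ml as a sub-toxic cotreatment; 0% = median of DMSO wells and 100% = median of geldanamycin control wells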
Beta cell apopt: beta cell apoptosis inhibition; INS-1E cytokine-induced death, ATP luminescence, 48 h; percent of positive-control rescue, neutral wells zero; protection from apoptosis, % (concentration not given with the values); hit rate 0.8% among 300,000;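 active means Every replicate reaches about 75%, or at least half do and their mean reaches it too, limit read from the data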;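 further: 0% = cytokine-treated negative control wells and 100% = positive control rescue; higher means more ATP so stronger rescue from cytokine killing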
SKKanGAS inh: inhibitors of SKKanGAS S. pyogenes growth in kanamycin (SK-promoter or general growth effect); inhibition, % at 7.5 µM; AID 1662; hit rate 1.3% among 300,000; BacTiter-Glo, 6 h;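 active means mean replicate score, as percent of positive control median, at least 50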;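 further: strain carries kanamycin resistance gene driven by streptokinase promoter and grows in 40 µg/ml kanamycin; loss of luminescence reflects streptokinase promoter inhibition or plain growth inhibition; 0% = median of DMSO wells and 100% = positive control at its reference dose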
T cruzi inh: blocks replication of Trypanosoma cruzi. T. cruzi beta-gal in NIH3T3, luminescence, 90 h. inhibition, % (test concentration not listed). hit rate 1.4% among 300,000. AID 1885;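 active means mean inhibition across valid replicates above about 55%, limit read from the data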;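 further: signal also drops with host cell toxicity which is not excluded here; 0% = plate median of DMSO wells and 100% = zero luminescence signal; higher percent means less beta-gal luminescence so fewer parasites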
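System: NIH/3T3 fibroblasts plus reporter T. cruzi. Medium: DMEM plus 2% FBS. Probe or stimulus: 5000 reporter trypomastigotes per well. Compound: single 50 nL compound addition per well in DMSO. Incubation: co-culture of at least 90 h after 3 h attachment. Detection: GalScreen β-gal luminescence, detergent lysis, 60 min. Evaluation: parasite load inhibition, %.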
Mdm2-MdmX conf: confirmation of human Mdm2/MdmX interaction inhibitors; hit rate 55% among 10,000; inhibition, % at 8 µM; Mdm2-MdmX binding, luminescent assay; shares compounds with Mdm2 MdmX PPI; AID 489028; in the data active means inhibition above about 40%
Full FLuc ctr: inhibits full-length luciferase, flagging false Mdm2/MdmX hits; hit rate 77% among 6,200; inhibition, % at 8 µM; shares compounds with Mdm2 MdmX PPI; SaOS-2 full-length luciferase counterscreen, luminescence; AID 504607;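 active means mean inhibition at 8 µM reaching about 37%, which flags the compound as non-specific, limit read from the data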;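 further: p53-null SaOS-2 cells with luciferase driven by a doxycycline-inducible promoter; compound on cells about two nights before reading with doxycycline added after day one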
Starred values were filed as active, the others as inactive.

For NS(=O)(=O)c1ccc(Nc2nc(-c3ccc4ccccc4c3)cs2)cc1 the results were Mdm2 MdmX PPI 7.6, CSC inhib 23.7, Calb FLC -10.1, Beta cell apopt 0.8, SKKanGAS inh -4.0 and T cruzi inh 16.6.
`CC/C(=N/Nc1cccc(Cl)c1)c1cnnc(SC)n1` gave Mdm2 MdmX PPI 54.1*, CSC inhib -0.5, Calb FLC -1.3, Beta cell apopt -4.6, SKKanGAS inh -3.6, T cruzi inh 27.0, Mdm2-MdmX conf 38.9 and Full FLuc ctr 71.0*.
Screening Cn1nnnc1SCC(=O)Nc1ncc(C(F)(F)F)cc1Cl returned Mdm2 MdmX PPI 3.5, CSC inhib -15.1 and Beta cell apopt 1.5.
For CCCCc1nnc(NC(=O)CCN2C(=O)C3CC=CCC3C2=O)s1 (configuration not stated) the results were Mdm2 MdmX PPI -1.2 and Beta cell apopt -4.6.
Cc1ccc(NC(=O)CSc2nnc3ccc(-c4ccncc4)nn23)cc1 was read as Mdm2 MdmX PPI 11.0, Calb FLC 1.1, SKKanGAS inh -3.5 and T cruzi inh 1.8.
Screening Clc1ccc(Cn2ncc3c(N4CCCCC4)ncnc32)cc1 returned Mdm2 MdmX PPI 14.0, CSC inhib -3.8, Calb FLC 12.7, Beta cell apopt 0.3, SKKanGAS inh -3.7 and T cruzi inh 5.4.
Cc1ccccc1[C@@]1(C)ON(c2ccccc2C(F)(F)F)C1=O was read as Mdm2 MdmX PPI 80.6*, CSC inhib 3.9, Beta cell apopt -5.0 and Mdm2-MdmX conf 34.0.
O=C(Nc1ccccc1N1CCOCC1)c1cccc(Oc2ccccc2)c1 was read as Mdm2 MdmX PPI 13.3, Calb FLC 1.1, Beta cell apopt -1.3, SKKanGAS inh -2.1 and T cruzi inh 23.5.
COc1cccc(NC(=O)CSc2nc3c([nH]c4ccccc43)c(=O)n2C)c1 was read as Mdm2 MdmX PPI 54.8*, CSC inhib -10.7, Calb FLC 3.2, Beta cell apopt 28.1, SKKanGAS inh 0.4, T cruzi inh 21.2 and Mdm2-MdmX conf 10.2.
`CC(C)CN(C(=O)COC(=O)CCCc1c[nH]c2ccccc12)c1c(N)n(Cc2ccccc2)c(=O)[nH]c1=O` gave Mdm2 MdmX PPI -9.5, CSC inhib -6.4, Calb FLC 1.7, Beta cell apopt -8.1, SKKanGAS inh 0.3 and T cruzi inh 8.7.
Screening COc1cccc(-c2nnc(SC(C(=O)c3c[nH]c4ccccc34)c3ccccc3)n2C)c1 (configuration not stated) returned Mdm2 MdmX PPI 55.7*, CSC inhib 46.5, Calb FLC 2.7, Beta cell apopt -1.6, SKKanGAS inh 36.5, T cruzi inh 39.7 and Mdm2-MdmX conf 36.0.
For COc1ccc(C(=O)Nc2ccc3c(c2)C(=O)c2ccccc2C3=O)cc1OC the results were Mdm2 MdmX PPI -10.8, CSC inhib -6.8, Calb FLC 5.1, Beta cell apopt -1.9, SKKanGAS inh -0.6 and T cruzi inh -3.5.
For COC(=O)c1cc(=O)n(Cc2cccs2)c(=Nc2ccc(F)cc2)s1 the results were Mdm2 MdmX PPI 50.3*, CSC inhib 121.0*, Calb FLC -4.2, Beta cell apopt 3.9, SKKanGAS inh 3.5, T cruzi inh 49.0 and Mdm2-MdmX conf 11.8.
`CCOC(=O)CC(=O)CSc1nc(C)cc(C)c1C#N` gave Mdm2 MdmX PPI -7.0, CSC inhib -2.7, Calb FLC 54.5, SKKanGAS inh 1.9 and T cruzi inh 4.9.
`C=CCn1c(SCC(=O)Nc2ccc(OC)cc2)nc2c([nH]c3ccccc32)c1=O` gave Mdm2 MdmX PPI 10.3, CSC inhib -2.0, Beta cell apopt -11.0, SKKanGAS inh -4.0 and T cruzi inh -4.5.
`O=C1[C@H]2[C@@H](c3ccc(F)cc3)N3C(=O)N(c4cccc(F)c4)C(=O)[C@@]3(Cc3ccccc3)[C@H]2C(=O)N1C1CCCCC1` gave Mdm2 MdmX PPI 28.6, CSC inhib 24.1, Calb FLC -0.5, Beta cell apopt 6.4, SKKanGAS inh -0.2 and T cruzi inh 10.3.
